Results gathered from unrelated publications.
Target: Serine/threonine-protein kinase WNK2 (WNK2, Homo sapiens, UniProt Q9Y3S1)

Compound	test	setting	quantity	value
N#CCCc1ccc2c(c1)-c1[nH]c3ccc([N+](=O)[O-])cc3c1CC(=O)N2	cell-free assay	0.5 µM	remaining signal	112%
COCCOc1nc(-c2ccc(Cl)nc2)nc2c1CN(C(=O)c1ncn3ccccc13)CC2	cell-free assay, competition with immobilised ligand	0.1 µM	remaining binding	100%
CN(CCCC(F)(F)F)c1nccc(-c2cnn3ncccc23)n1	binding	1 µM	remaining binding	100%
O=C(Nc1cnn(-c2csc(C(=O)NC3COC3)c2)c1)Nc1c(F)cccc1Cl	enzyme activity, inhibitor	5 µM	remaining activity	91.9%
O=C(O)[C@@H]1[C@@H](Cn2nnc3ccccc3c2=O)CC[C@H]1C(=O)c1ccc(OCCC2CCOCC2)cc1	cell-free assay, competition with immobilised ligand	1 µM	remaining binding	82%
Cc1ccc(Nc2nccc(N(C)c3ccc4c(C)n(C)nc4c3)n2)cc1S(N)(=O)=O	enzyme activity, inhibitor	0.3 µM	inhibition	2%
CC(C)(C)c1nc(-c2cccc(NS(=O)(=O)c3c(F)cccc3F)c2F)c(-c2ccnc(N)n2)s1	enzyme activity, inhibitor, radiometric	1 µM	remaining activity	103%
Nc1ncnc2occ(-c3ccc(NC(=O)Nc4cc(C(F)(F)F)ccc4F)cc3)c12	cell-free assay, inhibitor	20 µM	remaining signal	65%
COc1cccc(CNC(=O)c2nc3scc(COCc4ccc(C(=O)O)cc4)c3c(=O)[nH]2)c1	cell-free assay, competition with immobilised ligand	1 µM	remaining binding	54.2%
CNC(=O)c1cc(Oc2ccc(NC(=O)Nc3ccc(Cl)c(C(F)(F)F)c3)cc2)ccn1	enzyme activity, inhibitor	0.3 µM	inhibition	1%
CO[C@@H](C)c1c(Nc2ccc([C@@H](N(C)C(=O)C3CCS(=O)(=O)CC3)C(F)(F)F)cc2)cnc2cc(Cl)nn12	cell-free assay, competition with immobilised ligand	1 µM	remaining binding	100%
O=C1NC(=O)c2cc(Nc3ccc(F)cc3)c(Nc3ccc(F)cc3)cc21	cell-free assay	0.5 µM	remaining signal	110%
CCN(CC)c1ccc(C2=NNC(=O)CC2C)cc1[N+](=O)[O-] (stereo not shown)	enzyme activity, inhibitor	10 µM	remaining activity	104%
CCN(CC)CCNC(=O)c1c(C)[nH]c(/C=C2\C(=O)Nc3ccc(F)cc32)c1C	enzyme activity, inhibitor	0.3 µM	inhibition	3%
Nc1cnc(N2CCc3cc(S(=O)(=O)Nc4c(F)cc(Cl)cc4F)cc(N4CCCC4=O)c32)nc1	cell-free assay, competition with immobilised ligand	1 µM	remaining binding	100%
CCCS(=O)(=O)Nc1ccc(F)c(C(=O)c2c[nH]c3ncc(-c4ccc(Cl)cc4)cc23)c1F	enzyme activity, inhibitor	1 µM	inhibition	< 10%
O=C(N1CCS(=O)(=O)CC1)N1C[C@H](c2ccc(OC(F)(F)F)cc2)C[C@H](c2nc(C3CC3)no2)C1	cell-free assay, competition with immobilised ligand	1 µM	remaining binding	73%
Cc1cnc(NC2CCOCC2)nc1-n1cnc(C(=O)NC(CN)c2cc(F)cc(Cl)c2)c1 (stereo not shown)	enzyme activity, inhibitor, radiometric	1 µM	remaining activity	85%
CN1CC(Oc2cnc(C#N)cc2-c2ccn3nc(NC(=O)C4CC4)cc3c2)C1	enzyme activity, inhibitor	1 µM	inhibition	8%
